Source: PubChem BioAssay
A3G deaminase – APOBEC3G DNA deaminase inhibitors, primary screen, biochemical, fluorescence, single-stranded DNA substrate, uHTS. DNA dC->dU-editing enzyme APOBEC-3G (Homo sapiens), Q9HC16. recombinant A3G, ssDNA deamination FAM/TAMRA fluorescence. inhibition, % at 20 µM. actives 0.28% (n = 330,000). AID 493012, 2011;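 active means inhibition of at least 40% at 20 µM, with no more than 30% in the related APOBEC3A deaminase screen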;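 further: plate controls were DMSO wells with A3G for no effect and wells lacking A3G enzyme for full effect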
Target sequence (Q9HC16 whole entry, looked up): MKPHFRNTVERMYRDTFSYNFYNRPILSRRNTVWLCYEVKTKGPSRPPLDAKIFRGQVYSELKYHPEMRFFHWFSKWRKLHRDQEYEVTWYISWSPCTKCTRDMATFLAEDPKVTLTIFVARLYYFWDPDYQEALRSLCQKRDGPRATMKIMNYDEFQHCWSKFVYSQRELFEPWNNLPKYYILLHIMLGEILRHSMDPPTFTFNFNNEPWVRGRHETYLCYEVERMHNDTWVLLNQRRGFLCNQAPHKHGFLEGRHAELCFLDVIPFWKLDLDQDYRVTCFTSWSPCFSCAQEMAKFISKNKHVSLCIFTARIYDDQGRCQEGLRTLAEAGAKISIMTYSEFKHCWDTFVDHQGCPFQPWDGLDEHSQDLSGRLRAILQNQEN
A3A deaminase – APOBEC3A ssDNA deaminase inhibitors, primary screen, selectivity assay for APOBEC3G inhibitor project, biochemical, FAM/TAMRA oligo cleavage fluorescence; DNA dC->dU-editing enzyme APOBEC-3A (Homo sapiens), P31941; recombinant A3A, FAM/TAMRA ssDNA deamination fluorescence; inhibition, % at 20 µM; actives 0.41% (n = 330,000);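 active means at least 40% inhibition at 20 µM here, with at most 30% in a related deaminase screen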;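 further: plate controls were A3A with DMSO for no effect and wells lacking A3A enzyme for full effect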
Target sequence (P31941 whole entry, looked up): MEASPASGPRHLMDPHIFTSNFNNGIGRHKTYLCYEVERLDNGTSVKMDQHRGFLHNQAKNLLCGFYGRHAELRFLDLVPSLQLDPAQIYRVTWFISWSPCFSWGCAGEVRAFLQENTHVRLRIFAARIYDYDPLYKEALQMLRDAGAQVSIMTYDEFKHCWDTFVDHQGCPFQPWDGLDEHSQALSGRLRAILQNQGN
HCV core dimer – inhibitors of HCV core protein dimerization, primary screen, biochemical, TR-FRET, high-throughput; AID 1899, 2009; TR-FRET GST/Flag-core106 dimerization, 1536-well; inhibition, % at 5 µM; actives 0.33% (n = 300,000);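 active means inhibition above the mean of all tested compounds plus 3 SD, set per screening campaign, cut at about 45% in these data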
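Assay system – GST-tagged and Flag-tagged HCV core protein residues 1-106 · Quantity – core106 proteins, GST 13.5 nM and Flag 17 nM · Benchmarks – unlabelled core106 and no-GST-core106 wells · Read-out basis – percent inhibition of core106 dimerization signal · Detection – time-resolved FRET, ex 340 nm, em 617 and 671 nm · Schedule – 4 h at 22.5 °C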
PRMT1 FP inh – PRMT1 methyltransferase inhibitors, primary screen, biochemical, fluorescence polarization. Protein arginine N-methyltransferase 1 (Homo sapiens), Q99873. recombinant PRMT1, activity-based probe fluorescence polarization. inhibition, % at 2.79 µM. actives 1.3% (n = 370,000). AID 652257, 2013;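 active means inhibition above about 21% made by adding two undisclosed values, limit read from the data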
ABHD5 PLIN5 PPI – ABHD5-PLIN5 interaction inhibitors, primary screen, cell lysate, split luciferase complementation, luminescence; Perilipin-5 (Homo sapiens) + 1-acylglycerol-3-phosphate O-acyltransferase ABHD5 (Homo …; Split G. princeps luciferase complementation, 4 h; inhibition, % at 4 µM; actives 0.78% (n = 360,000);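 active means inhibition above the mean inhibition across every tested compound plus 3 SD, cut at about 22% in these data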;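 further: 0% = DMSO only wells and the 100% control is not disclosed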
HCV NS3 hel inh – inhibitors of HCV NS3 helicase, primary screen, biochemical, Cy5 molecular beacon fluorescence | Hepatitis C virus NS3 helicase | NS3 helicase DNA unwinding | inhibition, % at 10.9 µM | actives 0.56% (n = 290,000) | AID 1800, 2009;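 active means inhibition above the mean of all tested compounds plus 3 SD, set per campaign, cut at about 35% in these data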;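 further: 0% = DMSO wells and 100% = thioflavine S control wells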
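Material: hepatitis C virus NS3 helicase domain fragment enzyme; measured by: Cy5 fluorescence, 0 and 60 min reads; control set: DMSO and thioflavine S; incubation: 60 min unwinding reaction at 25 °C after ATP addition; read-out basis: % inhibition from 60/0 min fluorescence ratio, DMSO 0%, thioflavine S 100%; repeats: singlicate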
NS3 hel confirm – HCV NS3 helicase inhibitors, retest, confirmation, biochemical, Cy5 molecular beacon fluorescence, triplicate. shares compounds with HCV NS3 hel inh. NS3 helicase DNA unwinding. inhibition, % at 10.9 µM. actives 31% (n = 1,600);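 active means inhibition above the mean of all tested compounds plus 3 SD, cutoff set per campaign, cut at about 36% in these data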
DNA FID counter – compounds displacing fluorescent DNA intercalator, artefact control for HCV NS3 helicase inhibitor project, biochemical, FID fluorescence, triplicate. shares compounds with HCV NS3 hel inh. DNA fluorescent intercalator displacement. inhibition, % at 7.9 µM. actives 4% (n = 1,600). AID 1945, 2009; in the data active means inhibition above about 37%;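 further: 0% = vehicle and 100% = reference compound; higher means more displacement of ethidium bromide from the DNA hairpin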
DNA FID DR – compounds displacing fluorescent intercalator from DNA, dose response, counter-screen for HCV NS3 helicase inhibitor project, biochemical, fluorescence. shares compounds with HCV NS3 hel inh. IC50, µM. 120 tested, under 10 active. fluorescent intercalator displacement from DNA; call rule not given here
Numbers without * were called inactive; x = no result given. Sampled rows, rich in hits. Any-hit rate of the full collection: about 2.9%.

SMILES	A3G deaminase	A3A deaminase	HCV core dimer	PRMT1 FP inh	ABHD5 PLIN5 PPI	HCV NS3 hel inh	NS3 hel confirm	DNA FID counter	others
CCOC(=O)N1CCN(C(=O)C[C@H]2C[C@@]3(C(=O)OC)C(=C[C@H](C4CCCC4)O[C@@H]3C)N(Cc3cccc4ccccc34)C2=O)CC1	x	x	x	-0.5	x	x	x	x
CCOC(=O)c1c(NC(=O)C2C3CCC(O3)C2C(=O)O)sc(C)c1-c1ccc(F)cc1 (stereo not drawn)	3.8	-1.0	7.9	0.7	-1.4	54.6*	60.6*	-12.3
CCOC(=O)c1ccc(NC(=O)c2cc(C)nn2-c2ccccc2)cc1	-6.9	-4.2	4.3	-0.2	5.2	45.6*	-11.6	-31.6
CCCCC(CCC(=O)O)(C(=O)OCC)c1csc(Nc2ccc(OCC)cc2)n1 (stereo not drawn)	-4.7	-5.9	9.8	20.8	-6.2	84.9*	58.3*	-28.1
CCn1c(=O)c2sccc2n(CC(=O)NCCC2=CCCCC2)c1=O	-8.9	-2.8	9.1	2.5	4.1	-2.1	x	x
O=S1(=O)c2ccc(Br)cc2OC[C@H](Cc2ccccc2)N1Cc1cn(Cc2ccc(Cl)cc2)nn1	x	x	x	-2.0	x	x	x	x
Cc1c(C(=O)NNC(=S)Nc2ccc(S(N)(=O)=O)cc2)oc2ccccc12	1.6	-0.6	-21.1	0.5	-9.3	38.3*	5.8	7.9
C[C@@H]1COc2cc(N3CCSCC3)ccc2S(=O)(=O)N1	x	x	x	-0.9	2.5	x	x	x
CCc1nnc(NC(=O)c2ccc(S(=O)(=O)N3CCc4ccccc4C3)cc2)s1	-4.3	-0.3	3.8	2.4	-4.8	-3.5	x	x
O=C(NC(Cc1ccccc1)C(=O)N1CCN(c2ccc(F)cc2)CC1)c1ccccc1 (stereo not drawn)	x	x	x	2.6	-3.8	x	x	x
COC(=O)c1ccc(C2C(C(=O)c3cc4ccccc4o3)=C(O)C(=O)N2c2cc(C)on2)cc1 (stereo not drawn)	-5.6	-7.1	33.2	4.8	-0.7	51.1*	93.1*	-29.0
COc1ccc(C(=O)Nc2ccc(NC(=O)CSc3nnc(-c4ccncc4)n3C)cc2)cc1	-5.3	1.4	-8.5	3.7	-4.7	36.1*	-3.2	-6.9
CCc1nnc(NC(=O)CN2C(=O)/C(=C/c3cc(OC)c(OC)c(OC)c3)SC2=S)s1	-4.9	-1.8	4.1	21.4*	-15.1	19.4	x	x
Cc1cccc(N2C(=O)C(O)=C(C(=O)c3cccs3)C2c2cccc(Oc3ccccc3)c2)n1 (stereo not drawn)	1.8	0.6	31.8	4.7	-6.4	79.8*	113.8*	17.8	DNA FID DR=>79.4
CCCn1c(C(O)c2cccc(OC)c2)nc2ccccc21 (stereo not drawn)	-8.3	-6.5	x	2.8	1.0	41.9*	-15.8	0.1
COC(=O)C[C@H]1CC[C@H](NC(=O)c2cccc(F)c2)[C@@H](CO)O1	x	x	x	-9.5	-6.6	x	x	x
Cc1ccc(C(=O)N/C(=C/c2ccco2)C(=O)NCc2ccco2)cc1	2.3	5.3	-6.8	10.7	10.1	37.4*	1.4	9.4
CN1CCN(S(=O)(=O)c2ccc(NC(=O)c3ccc(F)cc3Cl)cc2)CC1	-4.9	-6.2	4.3	-0.7	10.1	-1.9	x	x
Cc1ccc(/C=C/C(=O)Nc2ccc(N(C)C)cc2)o1	-3.9	4.2	-25.4	1.9	0.9	1.0	x	x
COc1ccc(N2C(=O)c3ccccc3NC(=O)C2C(=O)Nc2ccc3c(c2)OCCO3)cc1 (stereo not drawn)	x	x	x	-1.8	-10.8	x	x	x
Cc1cccc2cc(C#N)c(NCc3ccccc3)nc12	2.3	-1.4	7.0	10.8	-6.4	-4.9	x	x
Cc1ccccc1Br	x	x	x	2.2	x	x	x	x
CC(C(=O)Nc1ccccc1Oc1ccccc1)c1ccccc1 (stereo not drawn)	-4.7	-0.7	2.8	3.4	-6.7	1.4	x	x
COc1ccccc1NC(=S)N1CCNC(=O)C1CC(=O)Nc1cccc(C)c1 (stereo not drawn)	-6.0	1.3	0.0	-3.2	1.9	-3.9	x	x
Cc1ccc(-c2nc3c(Cl)cc(C(F)(F)F)cn3c2Cc2ccccc2)cc1	x	x	x	-5.3	-0.7	x	x	x
SMILES	A3G deaminase	A3A deaminase	HCV core dimer	PRMT1 FP inh	ABHD5 PLIN5 PPI	HCV NS3 hel inh	NS3 hel confirm	DNA FID counter	others
CCOC(=O)[C@]12CCC=C1N(Cc1cccc3ccccc13)C(=O)[C@H](CC(=O)N1CCCC1)C2	x	x	x	3.0	6.8	x	x	x
CCCn1c(C(C)Nc2nc(-c3ccc(Cl)c([N+](=O)[O-])c3)cs2)nc2cc(Cl)c(N3CCCCC3)cc21 (stereo not drawn)	-2.8	0.9	29.8	x	9.0	91.6*	-14.7	5.6
CC(C)CN=Cc1c(O)c([N+](=O)[O-])cc2oc3c(c12)CCCC3	2.0	5.9	13.4	10.5	13.1	45.8*	12.1	62.6*
S=c1[nH]nc(-c2cc(-c3ccccc3)n[nH]2)n1/N=C/C(Br)=C/c1ccccc1	4.4	-5.1	13.0	3.7	26.1*	-5.5	x	x
CC(C)C[C@H](NC1(C(=O)NC2CCCCC2)CCN(C)CC1)C(=O)NCC(c1ccccc1)c1ccccc1	x	x	x	3.5	x	x	x	x
OC(c1ccccc1)(c1ccccc1)C1CCN(CCCNc2cccc(OC(F)(F)F)c2)CC1	x	x	x	0.6	x	x	x	x
CCc1nc2ccc(C(=O)NCc3ccc4c(c3)OCO4)cn2c1N(C)C(=O)Cc1ccccc1	x	x	x	1.8	0.1	x	x	x
C=CCn1c(SCCC)nc2sc3c(c2c1=O)CCc1ccccc1-3	-5.4	-3.9	0.0	3.6	-2.4	60.2*	-7.8	-0.2
